System: MS2 coat protein
Assay: apparent Kd, MS2 coat protein; higher = weaker binding; RNA-MaP array; FMN 200 µM where present
Outline: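 SNAP-549-labelled MS2 coat protein, doubled from 0.7 or 1.5 nM to 3 µM, was titrated over designs transcribed by stalled E. coli RNA polymerase on Illumina sequencing-chip clusters. Titrations were run without and then with constant ligand in 100 mM Tris-HCl pH 7.5, 80 mM KCl, 4 mM MgCl2, BSA, DTT, yeast tRNA and Tween-20. The apparent Kd is the median of filtered per-cluster fits to green signal normalised to red-channel RNA signal and control-cluster median Fmax.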

[1] = designed as: OFF switch for flavin mononucleotide, no ligand
[2] = ligand present: flavin mononucleotide, designed as: OFF switch for flavin mononucleotide
[3] = designed as: ON switch for flavin mononucleotide, no ligand
[4] = ligand present: flavin mononucleotide, designed as: ON switch for flavin mononucleotide

Sequence: GGAUGACAAAGUCAUCCAUUACGAACAUGAGGAUCACCCAUGUAGGAUAUGCAACUCAAAGAGUUGCAGAAGGACAUGUGUCUU
- apparent Kd [1]: 0.0296 µM
- apparent Kd [2]: 0.146 µM

Sequence: GUACGGAAGGAGAAGGGCUAGGAGGUCCAGUUUAUGUGUGUUGCAACAUGAGGAUCACCCAUGUAGCAGGAUAUCCUUUGUACA
- apparent Kd [1]: 0.0856 µM
- apparent Kd [2]: 0.177 µM

Sequence: GCUGUCGCGUGAGGAUAUGGUCGGCUGUGCUGACCAGAAGGCAUGUCAAUAGACAUGAGGAUCACCCAUGUGGUUAGGGCGGCU
- apparent Kd [3]: 0.865 µM
- apparent Kd [4]: 0.127 µM

Sequence: GUUGCUACUGAGGAUAUUAUUCUACCCGACUGAUAAGAAGGCAGUACAUGAGGAUCACCCAUGUGGGUAGCCAG
- apparent Kd [1]: 0.0167 µM
- apparent Kd [2]: 0.0225 µM

Sequence: AUCUCGUCAGGAUAUUGGAUCUGGAUCGAAAGGUCUAGGUCUAAGAAGGGACAUGAGGAUCACCCAUGUCUGGU
- apparent Kd [1]: 0.0229 µM
- apparent Kd [2]: 0.0696 µM

Sequence: UUAACUCAUGUAGGAUAUGCAUGGCGAAGCUACGCAGAAGGACAUGAGGAUCACCCAUGUUCUAGCGUCUGAAUACAGAUGCAA
- apparent Kd [1]: 0.0537 µM
- apparent Kd [2]: 0.303 µM

Sequence: UUAGGACAAGCAGGAUAUGUAACAUGAGGAUCACCCAUGUUGAGACUUUGGCACUCCUACAUGCAGCAGAAGGGCUUCAAACCU
- apparent Kd [1]: 0.0297 µM
- apparent Kd [2]: 0.0664 µM

Sequence: UGUUGUAUUACAGGAUAUCUAUUAUUUUUAUAUAGAGAAGGGUAUUCACAUGAGGAUCACCCAUGUAUAUACGAGGAAGUUGUG
- apparent Kd [3]: 0.0372 µM
- apparent Kd [4]: 0.0408 µM

Sequence: AAGCAGGUAAUAAAGUAGAAAUACAUGAGGAUCACCCAUGUAUAGGAUAUCGUCAGGAAUACUGACGAGAAGGAUACAUCCUGC
- apparent Kd [1]: 0.0153 µM
- apparent Kd [2]: 0.0186 µM

Sequence: UGGUACAUGGGAGGAUAUCGUGUAGACACAUGAGGAUCACCCAUGUCGAUGGAGACAUCGGAGAUCGAGAAGGCCCAUGUACCU
- apparent Kd [3]: 0.0846 µM
- apparent Kd [4]: 0.00881 µM

Sequence: CUGAAGUCAGGAUAUCGUUAAUUUAGUUGUUUGUAUUAGUUCGAGAAGGGACAUGAGGAUCACCCAUGUAAGUU
- apparent Kd [1]: 0.0336 µM
- apparent Kd [2]: 0.0513 µM

Sequence: GAGUAGAUCCGAGGAUAUACAAUCCGGAAACGGUACAUGAGGAUCACCCAUGUAGAAGGCGGAUCUACAGGUACUAAAGUACCU
- apparent Kd [2]: 0.00789 µM

Sequence: GCAUGCAUAGCGAUAUGAUCGAGAGAUCAUGUCGCUAAAUUUAGAAGGACAUGAGGAUCACCCAUGUAGGAUAUGGGAGCAUGU
- apparent Kd [3]: 0.0921 µM
- apparent Kd [4]: 0.0154 µM

Sequence: AAGGCCUAUUCCAGGACUAUCGUACUAGAAGGGUGACUUGACAUGAGGAUCACCCAUGUACGAGCACAGGAUAUAGAUGAAAGG
- apparent Kd [3]: 0.0427 µM
- apparent Kd [4]: 0.0202 µM

Sequence: GUGGUCAGACAUGAGGAUCACCCAUGUGGAAUAAAUAACAGACAGGAUAUAUAAUAUAGGAUAUAGUAGAAGGGUCGAUUGGUG
- apparent Kd [3]: 0.0819 µM
- apparent Kd [4]: 0.0858 µM

Sequence: UUCAGCUCGUCAGGAUAUACGUCACUGCUUCGGCAGUGUGGUAAGAUCACAUGAGGAUCACCCAUGUAGAAGGGACGAGCUGAA
- apparent Kd [1]: 0.0125 µM
- apparent Kd [2]: 0.254 µM

Sequence: AAAAGACAUGAGGAUCACCCAUGUCAAGACGUAGGAGGAUAUGUCGUGAAAAAAGACUUGACAGAAGGCCUGUGUC
- apparent Kd [3]: 0.0187 µM
- apparent Kd [4]: 0.0154 µM

Sequence: GGUGCGUUUGUGAGGAUAUGCUGGUCCUUGGAUCAGCAGAAGGCACAUGAGGAUCACCCAUGUGGUGUCGUCCC
- apparent Kd [1]: 0.348 µM
- apparent Kd [2]: 0.0447 µM

Sequence: CGCAUGCGUAGAAUUAGCUGCUGACAGGAUAUGACAUGAGGAUCACCCAUGUGAUUUAAGAAGAGUCAGAAGGGUCACGAUGCG
- apparent Kd [1]: 0.0078 µM
- apparent Kd [2]: 0.0135 µM

Sequence: GUGCCUUGGGAGAAGGCCCAAUGCAAAGCAUAGGGAGGAUAUCCAUAUAAUAAAUAAACAUGAGGAUCACCCAUGUGGCACAAA
- apparent Kd [3]: 0.0194 µM
- apparent Kd [4]: 0.012 µM

Sequence: UACAUGAGGAUCACCCAUGUUUUGUCGUGUAUGGUAUUUAUCUAGGAUAUCAUUUUAUUUAGGUAUGAGAAGGAGAAUAUUAAU
- apparent Kd [1]: 0.0354 µM
- apparent Kd [2]: 0.0362 µM

Sequence: UUAUAAAGUGUGAGGAUAUGCUGGUCCAUAGAUCAGCAGAAGGCACAUGAGGAUCACCCAUGUAAUAUAUUUUU
- apparent Kd [1]: 0.0288 µM
- apparent Kd [2]: 0.133 µM

Sequence: AAUUUAAUACAUGAGGAUCACCCAUGUAAAUUAAUUAAGAUCUAGGAUAUCAGCUCGAAUAGAGCUGAGAAGGAGAUCACAUGU
- apparent Kd [3]: 0.0174 µM
- apparent Kd [4]: 0.0151 µM

From the EternaBench riboswitch data
